From ChEMBL document CHEMBL3871266, “Synthesis and cytotoxic activity of novel A-ring cleaved ursolic acid derivatives in human non-small cell lung cancer cells” (Eur J Med Chem, 2016) come the findings set out here.

Experiment [1] can be described thus: Upregulation of Atg3 level in human NCI-H460 cells expressing CTR5 gene at 3.5 uM measured after 24 hrs by reverse-phase protein array method relative to control. It is filed as functional, cell-based.
For experiment [2], the system named is NCI-H460. In words: Induction of apoptosis in human NCI-H460 cells expressing CTR5 gene assessed as decrease in procaspase3 level at 4.5 uM measured after 24 hrs by Western blot analysis. Also on record: scale not given: the % may be the effect or the level left. It is filed as functional. In outline:
(§1)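 Cells were seeded at 3×10^5 (H460) or 4.2×10^5 (H322) per dish and treated 24h later with DMSO or a concentration series for 24h. Lysed in cold RIPA with phosphatase and protease inhibitors, then sonicated. 30 μg protein run on Bis-Tris gels and transferred to nitrocellulose or PVDF. Detection used infrared secondary antibodies on an Odyssey imager. Signal normalized to β-actin or GAPDH and to DMSO control; three independent experiments.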
(In general: A western blot detects proteins with antibodies after separation by electrophoresis.)

Experiment [3] deals with NCI-H460. In words: Induction of apoptosis in human NCI-H460 cells expressing CTR5 gene assessed as downregulation of Bcl2 expression at 3 to 5.5 uM measured after 24 hrs by Western blot analysis. It is filed as functional, cell-based. In outline:
as §1

Experiment [4] is described as follows: Upregulation of Atg7 level in human NCI-H460 cells expressing CTR5 gene at 3.5 uM measured after 24 hrs by reverse-phase protein array method relative to control. It counts as functional, cell-based.
Experiment [5] has as its system NCI-H460. In words: Induction of apoptosis in human NCI-H460 cells expressing CTR5 gene assessed as downregulation of Mcl1 short isoform expression at 3 to 4.5 uM measured after 24 hrs by Western blot analysis. It is filed as functional, cell-based. In outline: as §1
The target of experiment [6] is Serine/threonine-protein kinase mTOR (Homo sapiens) (UniProt P42345). In words: Inhibition of mTOR in human NCI-H460 cells expressing CTR5 gene assessed as decrease in S6 phosphorylation at S235/236 site by reverse-phase protein array method relative to control. It counts as cell-based.
Experiment [7] is described as follows: Cytotoxicity against human NCI-H460 cells expressing CTR5 gene assessed as reduction in cell viability measured after 72 hrs by CellTiter-Blue cell viability assay. It counts as functional, cell-based. To be noted: Homo sapiens, NCI-H460, 72 h; read-out: IC50. In outline:
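Monolayer cultures in RPMI-1640 with 10% FBS at 37°C, seeded at 850 (H460 CTR5), 660 (H460 LKB1+/+) or 1780 (H322) cells/well so that the end point reaches 70–80% confluence. Treated 72h; vehicle 0.15% DMSO. CellTiter-Blue added until colour change (50–60, 80–90 or 100–120 min respectively), fluorescence read at 590 nm. IC50 by nonlinear regression; three independent experiments.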
In general terms: Resazurin is reduced to fluorescent resorufin, in cell work by metabolically active cells.

In experiment [8] the target is Serine/threonine-protein kinase mTOR (Homo sapiens) (UniProt P42345). In words: Inhibition of mTOR in human NCI-H460 cells expressing CTR5 gene assessed as decrease in S6 phosphorylation at S240/44 site by reverse-phase protein array method relative to control. It counts as cell-based.
Experiment [9] in a line: Downregulation of p62 level in human NCI-H460 cells expressing CTR5 gene at 3 to 5.5 uM measured after 24 hrs by Western blot analysis. It is filed as functional, cell-based. In outline:
as §1

Experiment [10] is described as follows: Upregulation of LC3-2 level in human NCI-H460 cells expressing CTR5 gene at 3.5 uM measured after 24 hrs by reverse-phase protein array method relative to control. It counts as functional, cell-based.
Experiment [11] deals with NCI-H460. In words: Induction of apoptosis in human NCI-H460 cells expressing CTR5 gene assessed as late apoptotic cells at 4 uM measured after 72 hrs by Annexin V-Cy5/propidium iodide staining-based flow cytometry (reference value: 2.7%). It counts as functional. For orientation: Flow cytometry measures light scatter and fluorescence of single cells or particles in a stream.

Experiment [12] has as its system NCI-H460. In words: Induction of autophagy in human NCI-H460 cells expressing CTR5 gene assessed as acidic vesicular organelle formation at 4 uM measured after 72 hrs by acridine orange dye based flow cytometry (reference value: 91.2%). It is filed as functional.
Experiment [13] concerns NCI-H460. In words: Induction of autophagy in human NCI-H460 cells expressing CTR5 gene measured after 24 hrs by microarray method. It is filed as functional, cell-based.
In experiment [14] the test system is NCI-H460. In words: Induction of apoptosis in human NCI-H460 cells expressing CTR5 gene assessed as early apoptotic cells at 4 uM measured after 72 hrs by Annexin V-Cy5/propidium iodide staining-based flow cytometry (reference value: 1.8%). It is filed as functional.
The test system of experiment [15] is NCI-H460. In words: Induction of apoptosis in human NCI-H460 cells expressing CTR5 gene assessed as increase in cleavage of procaspase7 at 3 to 5.5 uM measured after 24 hrs by Western blot analysis. It counts as functional, cell-based. In outline: as §1
The subject of experiment [16] is NCI-H322. In words: Induction of apoptosis in human NCI-H322 cells assessed as increase in cleaved PARP level at 3 to 5.5 uM measured after 24 hrs by Western blot analysis. It counts as functional, cell-based. In outline: as §1
In experiment [17] the target is Serine/threonine-protein kinase mTOR (Homo sapiens) (UniProt P42345). In words: Inhibition of mTOR in human NCI-H460 cells expressing CTR5 gene assessed as upregulation of EIF4E pS09 level. It counts as cell-based.
Experiment [18] deals with NCI-H460. In words: Induction of apoptosis in human NCI-H460 cells expressing CTR5 gene assessed as early apoptotic cells at 5 uM measured after 72 hrs by Annexin V-Cy5/propidium iodide staining-based flow cytometry (reference value: 1.7%). It is filed as functional.
The nature of experiment [19]: Cytotoxicity against human NCI-H322 spheroids assessed as reduction in cell viability measured after 96 hrs by CellTiter-Glo luminescence viability assay. It is filed as functional. To be noted: NCI-H322, 96 h. In outline:
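Spheroids grown in round-bottom ultralow-attachment wells, 495 (H460 CTR5) or 650 (H322) cells/well. Drug exposure 96h with DMSO vehicle. CellTiter-Glo added, shaken 20 min, left 10 min, then luminescence read. IC50 by nonlinear regression; three independent experiments.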

For experiment [20], the system named is NCI-H460. In words: Induction of apoptosis in human NCI-H460 cells expressing CTR5 gene assessed as late apoptotic cells at 5 uM measured after 72 hrs by Annexin V-Cy5/propidium iodide staining-based flow cytometry (reference value: 3.2%). It is filed as functional.

Calls of active or inactive are those of the source. No cut-off for these calls is given here.

Turning to `C=C(C)[C@@H]1CC[C@]2(C)[C@H](C[C@@H](F)C34OC(=O)[C@@]5(CC[C@@H](C)[C@H](C)[C@@H]35)CC[C@]42C)[C@@]1(C)CCC(=O)NCCC`, the Activity is 5.1% in experiment [1]; 29% in [2]; “Dose-dependent effect” in [3]; 4.5% in experiment [4]; “Dose-dependent effect” in experiment [5]; 10.7% in experiment [10]. In addition, the Activity is 11.5% in experiment [11]; 66.7% in experiment [12]; 7.6% in experiment [14]; 13.4% in experiment [18]; 29.1% in experiment [20]. In addition, the inhibition in [6] turned out to be 11.7%; in experiment [8] it was 8.4%. In addition, the values for the IC50 in [7] and in [19] were 2.6 µM and 10 µM, respectively. The outcome in experiment [9], in experiment [13], in experiment [15] and in experiment [16] was Active. In addition, the inhibition entry in experiment [17] was “Active”.

Usually inhibition stands for the drop in the measured response relative to a control, in per cent. The term IC50 denotes the midpoint of a concentration-inhibition curve.
